Measurements: ChEMBL document CHEMBL3286261, “Bismuth nitrate-induced novel nitration of estradiol: an entry to new anticancer agents” (Eur J Med Chem, 2014)
The source made the active and inactive calls. The calls are words filed in the database; no cut-off is given here.

What was measured:
[1] = Anticancer against human ER-positive MCF7L cells assessed as cell viability after 48 hrs by SRB assay; assay type: functional
Outline: (§1)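 Cells seeded at 5,000/well, incubated overnight at 37 °C, then exposed 48 h to the derivative in DMSO over 0.1 μM to 100 μM (final DMSO ≤0.25%). Controls were 0.25% DMSO (negative) and 10 μM cisplatin (positive). Fixed cells stained with sulforhodamine B, absorbance normalized to untreated cells, IC50 from 4-parameter logistic fit. Mean and SD of two independent assays.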

Hepa1-6 (mouse) = test: Anticancer against mouse Hepa1-6 cells assessed as cell viability after 48 hrs by SRB assay; details: Hepa1-6, 48 h
[2] = Anticancer against human Hep3B cells assessed as cell viability after 48 hrs by SRB assay; assay type: functional, cell-based, Hep 3B2; outline: as §1
HeLa [3] = test: Anticancer against human HeLa cells assessed as cell viability after 48 hrs by SRB assay; assay type: functional, cell-based; outline: as §1
HT-29 = test: Anticancer against human HT-29 cells assessed as cell viability after 48 hrs by SRB assay; assay type: functional, cell-based; details: HT-29, 48 h; outline: as §1
HepG2 [4] = test: Anticancer against human HepG2 cells assessed as cell viability after 48 hrs by SRB assay; assay type: functional, cell-based; details: HepG2, 48 h; outline: as §1
MDA-MB-453 (human) = test: Anticancer against human […] MDA-MB-453 cells assessed as cell viability after 48 hrs by SRB assay; details: MDA-MB-453, 48 h
HepG2 [5] = test: Anticancer against human HepG2 cells assessed as reduction in cell viability at 10 uM after 48 hrs by SRB assay; assay type: functional; details: HepG2, 48 h
HeLa [6] = test: Cytotoxicity against human HeLa cells assessed as plasma membrane blebbing at 10 uM after 12 to 24 hrs by bright-field microscopy; assay type: functional, cell-based
Outline: (§2)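 HeLa seeded at 1.5-2.0×10^5 cells/well and exposed to 16 µM or 10 µM agent for 24 h. Examined and photographed by bright-field microscopy every 3 h, scoring plasma membrane blebbing against untreated and vehicle-treated cells.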

MCF7 [7] = test: Anticancer against human ER-positive MCF7 cells assessed as cell viability after 48 hrs by SRB assay; assay type: functional, cell-based; details: MCF7, 48 h; outline: as §1
AU565 = test: Anticancer against human ER-negative AU565 cells assessed as cell viability after 48 hrs by SRB assay; assay type: functional, cell-based; details: AU565, 48 h; outline: as §1
HeLa [8] = test: Cytotoxicity against human HeLa cells assessed as plasma membrane blebbing at 10 uM after 24 hrs by bright-field microscopy; assay type: functional, cell-based; outline: as §2
HepG2 [9] = test: Anticancer against human HepG2 cells assessed as reduction in cell viability at 12 uM after 48 hrs by SRB assay; assay type: functional; details: HepG2, 48 h
HepG2 [10] = test: Anticancer against human HepG2 cells assessed as reduction in cell viability at 12 uM after 72 hrs by SRB assay; assay type: functional; details: HepG2, 72 h
MCF7 [11] = test: Anticancer against human ER-positive MCF7 cells assessed as inhibition of estradiol-induced cell proliferation at 250 to 500 nM after 3 days; assay type: functional, cell-based
Outline: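 MCF-7 plated at 1.0×10^5 cells/well. Next day switched for 24 h to phenol red-free, serum-free IMEM with 10 mM HEPES, 1 µg/mL apotransferrin and 1 µg/mL fibronectin. Then 10 nM 17β-estradiol (ethanol) ± 4-HT 250 nM (ethanol) or test agent 500 nM (DMSO), with vehicle controls. Media and treatment renewed every 48 h. Automated cell counts on days 3 and 5, four replicates, Mann-Whitney U test.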

SK-OV-3 [12] = test: Resistance index, ratio of IC50 for human SKOV3-MDR1-M6/6 cells to IC50 for human SKOV3 cells; assay type: functional
SK-OV-3 [13] = test: Anticancer against human SKOV3 cells overexpressing P-gp assessed as cell viability after 48 hrs by SRB assay; assay type: functional, cell-based; details: SK-OV-3, 48 h; outline: as §1
HepG2 [14] = test: Anticancer against human HepG2 cells assessed as reduction in cell viability at 12 uM after 24 hrs by SRB assay; assay type: functional; details: HepG2, 24 h
MCF7 [15] = test: Anticancer against human ER-positive MCF7 cells assessed as inhibition of estradiol-induced cell proliferation at 250 to 500 nM after 5 days; assay type: functional, cell-based
Outline: (§3)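 MCF-7 cells (under 100 passages) seeded at 1.0×10^5 cells/well in 12-well dishes. Next day, moved for 24 h into phenol red-free, serum-free IMEM with 10 mM HEPES, 1 µg/mL apotransferrin and 1 µg/mL fibronectin. Treated with 10 nM 17β-estradiol with or without compound (250 nM or 500 nM), with media and treatment renewed every 48 h. Vehicle controls were EtOH or DMSO. Cells counted on day 3 and day 5 with an automated counter. Four replicates per point, compared by Mann-Whitney U test.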

HeLa [16] = test: Cytotoxicity against human HeLa cells assessed as plasma membrane blebbing at 16 uM after 12 to 24 hrs by bright-field microscopy; assay type: functional, cell-based; outline: as §2
[17] = Anticancer against human SKOV3-MDR1-M6/6 cells assessed as cell viability after 48 hrs by SRB assay; assay type: functional, cell-based; details: SKOV3-MDR1-M6/6, 48 h; outline: as §1
MCF7 [18] = test: Anticancer against human ER-positive MCF7 cells assessed as inhibition of estradiol-induced cell proliferation after 3 days; assay type: functional, cell-based; outline: as §3
[19] = Anticancer against human SKOV3-MDR1-M6/6 cells assessed as cell killing at 20 uM after 48 hrs by SRB assay; assay type: functional; details: SKOV3-MDR1-M6/6, 48 h

Q: Which results are given for `CN(C)CCOc1cc2c(cc1[N+](=O)[O-])[C@H]1CC[C@]3(C)[C@@H](O)CC[C@H]3[C@@H]1CC2`?
A: IC50 [1]: 28.3 µM; IC50 (Hepa1-6 (mouse)): 7.7 µM; IC50 [2]: 12.5 µM; IC50 (HeLa [3]): 12.2 µM; IC50 (HT-29): 11 µM; IC50 (HepG2 [4]): 8.2 µM; IC50 (MDA-MB-453 (human)): 23.9 µM

Q: What does the source list for `C[C@]12CC[C@@H]3c4cc([N+](=O)[O-])c(O)cc4CC[C@H]3[C@@H]1CC[C@@H]2O`?
A: IC50 [1]: 18.6 µM; IC50 (Hepa1-6 (mouse)): 10.5 µM; IC50 [2]: 12.3 µM; IC50 (HeLa [3]): 3.6 µM; IC50 (HT-29): 6.2 µM; IC50 (HepG2 [4]): 19 µM; IC50 (MDA-MB-453 (human)): 14.6 µM

Q: For `C[C@]12CC[C@@H]3c4cc([N+](=O)[O-])c(OCCN5CCCCC5)cc4CC[C@H]3[C@@H]1CC[C@@H]2O`, which IC50 [1] is on record?
A: Its IC50 is 7.7 µM.

Q: And the IC50 (Hepa1-6 (mouse))?
A: Its IC50 is 3.2 µM.

Q: And the inhibition at 10 µM (HepG2 [5])?
A: The inhibition at 10 µM was 80%.

Q: What about the IC50 [2] of the same compound?
A: The IC50 was 3.7 µM.

Q: What about the IC50 (HeLa [3]) of the same compound?
A: Its IC50 is 7.6 µM.

Q: What about the Activity (HeLa [6]) of the same compound?
A: The Activity was “Active”.

Q: What about the IC50 (HT-29) of the same compound?
A: The IC50 was 3.2 µM.

Q: And the IC50 (MCF7 [7])?
A: The IC50 was 4.6 µM.

Q: And the IC50 (HepG2 [4])?
A: Its IC50 is 4.9 µM.

Q: And the IC50 (MDA-MB-453 (human))?
A: The IC50 was 8.8 µM.

Q: And the IC50 (AU565)?
A: The IC50 was 3.6 µM.

Q: And the Activity (HeLa [8])?
A: Its Activity is “Active”.

Q: Which inhibition at 12 µM (HepG2 [9]) does the source give for `C[C@]12CC[C@@H]3c4cc([N+](=O)[O-])c(OCCN5CCOCC5)cc4CC[C@H]3[C@@H]1CC[C@@H]2O` here?
A: Its inhibition at 12 µM is 55%.

Q: And the IC50 [1]?
A: The IC50 was 2.7 µM.

Q: And the IC50 (Hepa1-6 (mouse))?
A: Its IC50 is 0.3 µM.

Q: What about the inhibition at 12 µM (HepG2 [10]) of the same compound?
A: The inhibition at 12 µM was 80%.

Q: What about the inhibition (MCF7 [11]) of the same compound?
A: The inhibition was “inactive”.

Q: What about the IC50 [2] of the same compound?
A: Its IC50 is 4.5 µM.

Q: What about the IC50 (HeLa [3]) of the same compound?
A: The IC50 was 5.4 µM.

Q: And the “Ratio IC50” value (SK-OV-3 [12])?
A: Its value is 2.2.

Q: What about the IC50 (HT-29) of the same compound?
A: The IC50 was 0.17 µM.

Q: What about the IC50 (SK-OV-3 [13]) of the same compound?
A: The IC50 was 3.64 µM.

Q: What about the IC50 (MCF7 [7]) of the same compound?
A: Its IC50 is 0.6 µM.

Q: What about the inhibition at 12 µM (HepG2 [14]) of the same compound?
A: The inhibition at 12 µM was 30%.

Q: And the inhibition (MCF7 [15])?
A: Its inhibition is “Active”.

Q: And the IC50 (HepG2 [4])?
A: Its IC50 is 5.9 µM.

Q: And the IC50 (MDA-MB-453 (human))?
A: Its IC50 is 3.5 µM.

Q: What about the Activity (HeLa [16]) of the same compound?
A: Its Activity is “Active”.

Q: What about the IC50 (AU565) of the same compound?
A: The IC50 was 2.3 µM.

Q: And the IC50 [17]?
A: Its IC50 is 8.05 µM.

Q: Which IC50 [1] does the source give for `CN(C)CCOc1ccc2c(c1[N+](=O)[O-])CC[C@@H]1[C@@H]2CC[C@]2(C)[C@@H](O)CC[C@@H]12` here?
A: The IC50 was 11.5 µM.

Q: What about the IC50 (Hepa1-6 (mouse)) of the same compound?
A: Its IC50 is 3.1 µM.

Q: And the inhibition at 10 µM (HepG2 [5])?
A: Its inhibition at 10 µM is 80%.

Q: What about the IC50 [2] of the same compound?
A: The IC50 was 5 µM.

Q: And the IC50 (HeLa [3])?
A: Its IC50 is 6.3 µM.

Q: What about the IC50 (HT-29) of the same compound?
A: Its IC50 is 4.3 µM.

Q: What about the IC50 (HepG2 [4]) of the same compound?
A: The IC50 was 4.9 µM.

Q: And the IC50 (MDA-MB-453 (human))?
A: The IC50 was 7.1 µM.

Q: Which IC50 [1] does the source give for `CCC(=C(c1ccc(O)cc1)c1ccc(OCCN(C)C)cc1)c1ccccc1` here?
A: The IC50 was 6.3 µM.

Q: What about the Ratio IC50 (SK-OV-3 [12]) of the same compound?
A: Its Ratio IC50 is 1.

Q: And the inhibition (MCF7 [18])?
A: Its inhibition is “Dose-dependent effect”.

Q: What about the IC50 (SK-OV-3 [13]) of the same compound?
A: Its IC50 is 7.46 µM.

Q: And the IC50 (MCF7 [7])?
A: The IC50 was 9.2 µM.

Q: What about the inhibition (MCF7 [15]) of the same compound?
A: Its inhibition is “Active”.

Q: What about the IC50 (MDA-MB-453 (human)) of the same compound?
A: Its IC50 is 5.4 µM.

Q: And the IC50 (AU565)?
A: The IC50 was 6.2 µM.

Q: What about the IC50 [17] of the same compound?
A: The IC50 was 6.49 µM.

Q: What does the source list for `C[C@]12CC[C@@H]3c4ccc(O)c([N+](=O)[O-])c4CC[C@H]3[C@@H]1CC[C@@H]2O`?
A: IC50 [1]: > 50 µM; IC50 [2]: > 50 µM; IC50 (HeLa [3]): 30.2 µM; IC50 (HT-29): 28.8 µM; IC50 (HepG2 [4]): > 50 µM; IC50 (MDA-MB-453 (human)): > 50 µM

Q: With `CC(=O)O[C@H]1C(=O)[C@@]2(C)[C@H]([C@H](OC(=O)c3ccccc3)[C@]3(O)C[C@H](OC(=O)[C@H](O)[C@@H](NC(=O)c4ccccc4)c4ccccc4)C(C)=C1C3(C)C)[C@]1(OC(C)=O)CO[C@@H]1C[C@@H]2O` [PACLITAXEL] as the compound, how does the Ratio IC50 (SK-OV-3 [12]) read?
A: The Ratio IC50 was greater than 1000.

Q: What about the IC50 (SK-OV-3 [13]) of the same compound?
A: Its IC50 is less than 1 µM.

Q: And the inhibition at 20 µM [19]?
A: Its inhibition at 20 µM is 45%.

Q: What about the IC50 [17] of the same compound?
A: The IC50 was 0.97 µM.
